# Laboratory results taken from ChEMBL document CHEMBL1275410, “Synergy between polyethylenimine and different families of antibiotics against a resistant clinical isolate of Pseudomonas aeruginosa” (2008).
# Active and inactive are the calls of the source. The rule behind the calls is not given here.
# Experiments:
# Type in all cases: functional
# Pseudomonas aeruginosa [1] = assay: Antibacterial activity against Pseudomonas aeruginosa 100609 after 20 hrs by broth microdilution assay
# Outline: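 Broth microdilution in TSB per CLSI: a 5 × 10^5 CFU/ml inoculum (OD660 0.02) was added to serial twofold antibiotic dilutions. Plates were shaken at 37°C for 20 h. MIC was the lowest concentration with no visible growth, determined in triplicate.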
# Pseudomonas aeruginosa [2] = assay: FIC index, ratio of MIC for Pseudomonas aeruginosa 100609 in presence of 250 ug/ml polyethylenimine to MIC for Pseudomonas aeruginosa 100609
# Pseudomonas aeruginosa [3] = assay: Antibacterial activity against Pseudomonas aeruginosa 100609 assessed as reduction in bacterial count at 0.25 times MIC after 9 hrs by time-kill assay in presence of 250 ug/ml polyethylenimine relative to control
# Outline: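 Time-kill assay: TSB was seeded from a 17-h preculture to 5 × 10^7 CFU/ml (set by OD660). Antibiotic was at 25% of MIC, with PEI at a final 250 nM (legend gives 250 μg/ml). Controls were PEI alone, antibiotic alone and bacteria alone. Viable counts on LB agar were taken at 0, 1.5, 3, 6 and 9 h, in triplicate. Synergy was a ≥2.0 mean log10 CFU/ml drop versus antibiotic alone.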
# Pseudomonas aeruginosa [4] = assay: FIC index, ratio of MIC for Pseudomonas aeruginosa 25619 in presence of 250 ug/ml polyethylenimine to MIC for Pseudomonas aeruginosa 25619
# Outline: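 Checkerboard combination of PEI (mean MW 10 kDa) with antibiotic against P. aeruginosa ATCC 25619, in TSB inoculated at about 5 × 10^5 CFU/ml, run in triplicate. ΣFIC was derived from the combination; 0.5 to 2.0 is read as indifference and ≥4.0 as antagonism.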
# [5] = Pseudomonas aeruginosa, 100609, 20 h
Molecule,MIC (Pseudomonas aeruginosa [1]; [5]) [µg/mL],fractional inhibitory concentration index (FICI) (Pseudomonas aeruginosa [2]),Activity (Pseudomonas aeruginosa [3]),fold change (FC) (Pseudomonas aeruginosa [3]),fractional inhibitory concentration index (FICI) (Pseudomonas aeruginosa [4]),MIC (Pseudomonas aeruginosa [1]) [µg/mL]
CCN1CCN(C(=O)N[C@@H](C(=O)N[C@@H]2C(=O)N3[C@@H]2SC(C)(C)[C@@H]3C(=O)O)c2ccccc2)C(=O)C1=O [PIPERACILLIN],40,,,,,
CC1COc2c(N3CCN(C)CC3)c(F)cc3c(=O)c(C(=O)O)cn1c23 (centres undefined) [OFLOXACIN],10,1,,,,
CO/N=C(\C(=O)N[C@@H]1C(=O)N2C(C(=O)O)=C(COC(C)=O)CS[C@H]12)c1csc(N)n1 [CEFOTAXIME],960,0.14,,,,
CN[C@H](CC(C)C)C(=O)N[C@H]1C(=O)N[C@@H](CC(N)=O)C(=O)N[C@H]2C(=O)N[C@H]3C(=O)N[C@H](C(=O)N[C@H](C(=O)O)c4cc(O)cc(O)c4-c4cc3ccc4O)[C@H](O)c3ccc(c(Cl)c3)Oc3cc2cc(c3O[C@@H]2O[C@H](CO)[C@@H](O)[C@H](O)[C@H]2O[C@H]2C[C@](C)(N)[C@H](O)[C@H](C)O2)Oc2ccc(cc2Cl)[C@H]1O [VANCOMYCIN],1120,3.4,inactive,,,
CCn1cc(C(=O)O)c(=O)c2cc(F)c(N3CCNCC3)cc21 [NORFLOXACIN],15,0.68,,,,
CO[C@H]1/C=C/O[C@@]2(C)Oc3c(C)c(O)c4c(O)c(c(/C=N/N5CCN(C)CC5)c(O)c4c3C2=O)NC(=O)/C(C)=C\C=C\[C@H](C)[C@H](O)[C@@H](C)[C@@H](O)[C@@H](C)[C@H](OC(C)=O)[C@@H]1C [RIFAMPIN],20,0.05,,100000,,
CN(C)[C@@H]1C(O)=C(C(N)=O)C(=O)[C@@]2(O)C(O)=C3C(=O)c4c(O)cccc4[C@@](C)(O)[C@H]3C[C@@H]12 [TETRACYCLINE],20,1,,,,
NC[C@H]1O[C@H](O[C@H]2[C@H](O)[C@@H](O[C@H]3O[C@H](CO)[C@@H](O)[C@H](N)[C@H]3O)[C@H](N)C[C@@H]2N)[C@H](N)C[C@@H]1O [TOBRAMYCIN],50,4.81,,,,
CC(C)(O/N=C(\C(=O)N[C@@H]1C(=O)N2C(C(=O)[O-])=C(C[n+]3ccccc3)CS[C@H]12)c1csc(N)n1)C(=O)O [CEFTAZIDIME],400,0.04,,100000,0.09,
POLYMYXIN B,,2.01,inactive,,,5
O=C(O)c1cn(C2CC2)c2cc(N3CCNCC3)c(F)cc2c1=O [CIPROFLOXACIN],30,1,,,,
CO[C@@H]1[C@@H](OC(N)=O)[C@@H](O)[C@H](Oc2ccc3c(O)c(NC(=O)c4ccc(O)c(CC=C(C)C)c4)c(=O)oc3c2C)OC1(C)C [NOVOBIOCIN],1600,0.1,,100000000,0.35,
GENTAMICIN,,1.72,,,,1120
COLISTIN,,2.01,,,,5
CC1(C)S[C@@H]2[C@H](NC(=O)[C@H](C(=O)O)c3ccsc3)C(=O)N2[C@H]1C(=O)O [TICARCILLIN],1120,,,,,
O=C(N[C@H](CO)[C@H](O)c1ccc([N+](=O)[O-])cc1)C(Cl)Cl [CHLORAMPHENICOL],100,0.41,,100000,,
CC1(C)S[C@@H]2[C@H](NC(=O)C(C(=O)O)c3ccccc3)C(=O)N2[C@H]1C(=O)O (some centres undefined) [CARBENICILLIN],2240,,,,,
CC[C@H]1OC(=O)[C@H](C)[C@@H](O[C@H]2C[C@@](C)(OC)[C@@H](O)[C@H](C)O2)[C@H](C)[C@@H](O[C@@H]2O[C@H](C)C[C@H](N(C)C)[C@H]2O)[C@](C)(O)C[C@@H](C)C(=O)[C@H](C)[C@@H](O)[C@]1(C)O [ERYTHROMYCIN],140,1,,,,
NC[C@@H]1O[C@@H](O[C@H]2[C@H](O)[C@@H](O[C@H]3O[C@H](CO)[C@@H](O)[C@H](N)[C@H]3O)[C@H](N)C[C@@H]2N)[C@@H](O)[C@H](O)[C@H]1O [KANAMYCIN A],1600,1.21,,,,
CC1(C)S[C@@H]2[C@H](NC(=O)[C@H](N)c3ccccc3)C(=O)N2[C@H]1C(=O)O [AMPICILLIN],2240,,,,,
